{"source": "ChEMBL document CHEMBL1671683", "about": "“Activity of linezolid in an in vitro pharmacokinetic-pharmacodynamic model using different dosages and Staphylococcus aureus and Enterococcus faecalis strains with and without a hypermutator phenotype” (Antimicrob Agents Chemother, 2010)", "key": {"Enterococcus faecalis [1]": {"system": "Enterococcus faecalis", "assay": "Bactericidal activity against 0.5 hrs peripheral compartment culture samples of Enterococcus faecalis Ef1497 MutM3 in two-compartment pharmacokinetic/pharmacodynamic model assessed as effect on bacterial count at 200 mg, bid administered as 0.5 hr infusion", "format": "functional", "in_short": "(§1)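 Two-compartment hollow-fibre model in cation-adjusted, protein-free MH broth, 37°C. Linezolid given as simulated 0.5-h infusion twice daily. Inoculum grown 18 h, concentrated 50-fold and placed in the peripheral compartment 3 h before t0. Peripheral samples at set times counted by dilution plating. First 10-fold dilution not plated, limiting detection to 2–3 log10 CFU/ml. Δlog CFU/ml taken from t0 count. Duplicates.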"}, "Enterococcus faecalis [2]": {"system": "Enterococcus faecalis", "assay": "Bactericidal activity against 0.5 hrs peripheral compartment culture samples of Enterococcus faecalis Ef1497 in two-compartment pharmacokinetic/pharmacodynamic model assessed as effect on bacterial count at 800 mg, bid administered as 0.5 hr infusion", "format": "functional", "in_short": "as §1"}, "Enterococcus faecalis [3]": {"system": "Enterococcus faecalis", "assay": "Bactericidal activity against 2 hrs peripheral compartment culture samples of Enterococcus faecalis Ef1497 MutM3 in two-compartment pharmacokinetic/pharmacodynamic model assessed as effect on bacterial count at 200 mg, bid administered as 0.5 hr infusion", "format": "functional", "in_short": "(§2)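 An 18-h culture concentrated 50-fold was injected into the peripheral compartment 3 h pre-sampling (~10^8 CFU/ml E. faecalis, 10^9 S. aureus). Counts came from dilution plating (detection limit 2–3 log10 CFU/ml), expressed as Δlog CFU/ml from treatment start. Run in duplicate.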"}, "in vivo": {"assay": "in vivo", "settings": "iv, 800 mg"}, "[4]": {"assay": "Volume of distribution at steady state in two-compartment pharmacokinetic/pharmacodynamic model bid administered as 0.5 hr infusion over 24 hrs", "settings": "in vivo, iv; read-out: Vdss"}, "[5]": {"assay": "AUC in two-compartment pharmacokinetic/pharmacodynamic model at 200 mg, bid administered as 0.5 hr infusion over 24 hrs", "format": "ADME", "design": "dose 200 mg, time < 24 hr", "settings": "in vivo, iv"}, "Enterococcus faecalis [6]": {"system": "Enterococcus faecalis", "assay": "AUBC (0 to 24 hrs) in Enterococcus faecalis ATCC 29212 in two-compartment pharmacokinetic/pharmacodynamic model at 200 mg, bid administered as 0.5 hr infusion for 2 days", "format": "functional", "in_short": "(§3)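 Hollow-fibre two-compartment model in cation-adjusted, protein-free MH broth at 37°C. Human total-plasma linezolid profile simulated as 0.5-h infusion every 12 h for 48 h. Concentrated 18-h culture injected into the peripheral compartment 3 h before first sample, giving about 10^8 (E. faecalis) or 10^9 (S. aureus) CFU/ml. Viable counts by dilution plating over 0–24 h. Area indices calculated versus growth control curve. Duplicate runs.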"}, "Enterococcus faecalis [7]": {"system": "Enterococcus faecalis", "assay": "Bactericidal activity against 24 hrs peripheral compartment culture samples of Enterococcus faecalis ATCC 29212 in two-compartment pharmacokinetic/pharmacodynamic model assessed as effect on bacterial count at 200 mg, bid administered as 0.5 hr infusion", "format": "functional", "in_short": "as §2"}, "[8]": {"assay": "Mean residence time in two-compartment pharmacokinetic/pharmacodynamic model at 800 mg, bid administered as 0.5 hrs infusion", "format": "ADME, organism-based", "settings": "iv"}, "[9]": {"assay": "Mean residence time in two-compartment pharmacokinetic/pharmacodynamic model at 200 mg, bid administered as 0.5 hrs infusion", "format": "ADME, organism-based", "settings": "iv"}, "Enterococcus faecalis [10]": {"system": "Enterococcus faecalis", "assay": "Bactericidal activity against 12.5 hrs peripheral compartment culture samples of Enterococcus faecalis Ef1497 in two-compartment pharmacokinetic/pharmacodynamic model assessed as effect on bacterial count at 800 mg, bid administered as 0.5 hr infusion", "format": "functional", "in_short": "as §2"}, "Enterococcus faecalis [11]": {"system": "Enterococcus faecalis", "assay": "T>MIC in Enterococcus faecalis ATCC 29212 in two-compartment pharmacokinetic/pharmacodynamic model at 200 mg, bid administered as 0.5 hr infusion for 2 days", "format": "functional"}, "Enterococcus faecalis [12]": {"system": "Enterococcus faecalis", "assay": "Bactericidal activity against 24 hrs peripheral compartment culture samples of Enterococcus faecalis ATCC 29212 in two-compartment pharmacokinetic/pharmacodynamic model assessed as effect on bacterial count at 600 mg, bid administered as 0.5 hr infusion", "format": "functional", "in_short": "as §2"}, "Enterococcus faecalis [13]": {"system": "Enterococcus faecalis", "assay": "Bactericidal activity against 12.5 hrs peripheral compartment culture samples of Enterococcus faecalis ATCC 29212 in two-compartment pharmacokinetic/pharmacodynamic model assessed as effect on bacterial count at 600 mg, bid administered as 0.5 hr infusion", "format": "functional", "in_short": "as §2"}, "Enterococcus faecalis [14]": {"system": "Enterococcus faecalis", "assay": "Bactericidal activity against 12 hrs peripheral compartment culture samples of Enterococcus faecalis Ef1497 in two-compartment pharmacokinetic/pharmacodynamic model assessed as effect on bacterial count at 600 mg, bid administered as 0.5 hr infusion", "format": "functional", "in_short": "as §1"}, "Enterococcus faecalis [15]": {"system": "Enterococcus faecalis", "assay": "T>MIC in Enterococcus faecalis ATCC 29212 in two-compartment pharmacokinetic/pharmacodynamic model at 600 mg, bid administered as 0.5 hr infusion for 2 days", "format": "functional"}, "[16]": {"assay": "Residual concentration at the end of the administration interval in two-compartment pharmacokinetic/pharmacodynamic model at 800 mg, bid administered as 0.5 hr infusion over 24 hrs", "format": "ADME", "settings": "in vivo, iv"}, "Enterococcus faecalis [17]": {"system": "Enterococcus faecalis", "assay": "ABBC (0 to 24 hrs) in Enterococcus faecalis Ef1497 in two-compartment pharmacokinetic/pharmacodynamic model at 800 mg, bid administered as 0.5 hr infusion for 2 days", "format": "functional", "in_short": "as §3"}, "Enterococcus faecalis [18]": {"system": "Enterococcus faecalis", "assay": "Bactericidal activity against 1 hr peripheral compartment culture samples of Enterococcus faecalis Ef1497 in two-compartment pharmacokinetic/pharmacodynamic model assessed as effect on bacterial count at 600 mg, bid administered as 0.5 hr infusion", "format": "functional", "in_short": "as §1"}, "[19]": {"assay": "Volume of distribution at steady state in two-compartment pharmacokinetic/pharmacodynamic model at 800 mg, bid administered as 0.5 hr infusion over 24 hrs", "format": "ADME, organism-based", "settings": "iv, read-out: Vdss"}, "Enterococcus faecalis [20]": {"system": "Enterococcus faecalis", "assay": "Bactericidal activity against 0.5 hrs peripheral compartment culture samples of Enterococcus faecalis Ef1497 in two-compartment pharmacokinetic/pharmacodynamic model assessed as effect on bacterial count at 600 mg, bid administered as 0.5 hr infusion", "format": "functional", "in_short": "as §1"}, "Staphylococcus aureus [21]": {"system": "Staphylococcus aureus", "assay": "Bactericidal activity against 48 hrs peripheral compartment culture samples of Staphylococcus aureus RN4220 MutS2 in two-compartment pharmacokinetic/pharmacodynamic model assessed as effect on bacterial count at 600 mg, bid administered as 0.5 hr infusion", "format": "functional", "in_short": "as §2"}, "Enterococcus faecalis [22]": {"system": "Enterococcus faecalis", "assay": "Bactericidal activity against 13 hrs peripheral compartment culture samples of Enterococcus faecalis Ef1497 MutM3 in two-compartment pharmacokinetic/pharmacodynamic model assessed as effect on bacterial count at 200 mg, bid administered as 0.5 hr infusion", "format": "functional", "in_short": "as §2"}, "Staphylococcus aureus [23]": {"system": "Staphylococcus aureus", "assay": "Bactericidal activity against 13 hrs peripheral compartment culture samples of Staphylococcus aureus RN4220 MutS2 in two-compartment pharmacokinetic/pharmacodynamic model assessed as effect on bacterial count at 600 mg, bid administered as 0.5 hr infusion", "format": "functional", "in_short": "as §2"}, "Enterococcus faecalis [24]": {"system": "Enterococcus faecalis", "assay": "ABBC (0 to 24 hrs) in Enterococcus faecalis Ef1497 MutM3 in two-compartment pharmacokinetic/pharmacodynamic model at 200 mg, bid administered as 0.5 hr infusion for 2 days", "format": "functional", "in_short": "as §3"}, "Staphylococcus aureus [25]": {"system": "Staphylococcus aureus", "assay": "Bactericidal activity against 24 hrs peripheral compartment culture samples of Staphylococcus aureus RN4220 MutS2 in two-compartment pharmacokinetic/pharmacodynamic model assessed as effect on bacterial count at 600 mg, bid administered as 0.5 hr infusion", "format": "functional", "in_short": "as §2"}, "[26]": {"assay": "Total clearance in two-compartment pharmacokinetic/pharmacodynamic model at 200 mg, bid administered as 0.5 hrs infusion", "format": "ADME, organism-based", "settings": "iv"}, "Enterococcus faecalis [27]": {"system": "Enterococcus faecalis", "assay": "Bactericidal activity against 12.5 hrs peripheral compartment culture samples of Enterococcus faecalis Ef1497 in two-compartment pharmacokinetic/pharmacodynamic model assessed as effect on bacterial count at 600 mg, bid administered as 0.5 hr infusion", "format": "functional", "in_short": "as §2"}}, "data": [{"smiles": "CC(=O)NC[C@H]1CN(c2ccc(N3CCOCC3)c(F)c2)C(=O)O1", "note": "[LINEZOLID]", "values": [{"measurement": "log10CFU/ml", "setting": "Enterococcus faecalis [1]", "result": -0.009}, {"measurement": "log10CFU/ml", "setting": "Enterococcus faecalis [2]", "result": 0.08}, {"measurement": "log10CFU/ml", "setting": "Enterococcus faecalis [3]", "result": 0.06}, {"measurement": "half-life", "setting": "in vivo", "result": 5.2, "unit": "h"}, {"measurement": "Vd", "setting": "[4]", "result": 100, "unit": "L"}, {"measurement": "AUC at 24 h", "setting": "[5]", "result": 10.1, "unit": "µg·h/mL"}, {"measurement": "AUBC", "setting": "Enterococcus faecalis [6]", "result": 214, "unit": "log10CFU/ml.hr"}, {"measurement": "log10CFU/ml", "setting": "Enterococcus faecalis [7]", "result": 0.83}, {"measurement": "MRT", "setting": "[8]", "result": 6.55, "unit": "h"}, {"measurement": "MRT", "setting": "[9]", "result": 8.65, "unit": "h"}, {"measurement": "log10CFU/ml", "setting": "Enterococcus faecalis [10]", "result": -0.03}, {"measurement": "fT>MIC", "setting": "Enterococcus faecalis [11]", "result": 8.08, "unit": "%"}, {"measurement": "log10CFU/ml", "setting": "Enterococcus faecalis [12]", "result": 0.32}, {"measurement": "log10CFU/ml", "setting": "Enterococcus faecalis [13]", "result": 0.1}, {"measurement": "log10CFU/ml", "setting": "Enterococcus faecalis [14]", "result": -0.12}, {"measurement": "fT>MIC", "setting": "Enterococcus faecalis [15]", "result": 69.1, "unit": "%"}, {"measurement": "Drug uptake", "setting": "[16]", "result": 1.42, "unit": "µg/mL"}, {"measurement": "ABBC", "setting": "Enterococcus faecalis [17]", "result": 3.6, "unit": "log10CFU/ml.hr"}, {"measurement": "log10CFU/ml", "setting": "Enterococcus faecalis [18]", "result": -0.05}, {"measurement": "Vd", "setting": "[19]", "result": 89.3, "unit": "L"}, {"measurement": "log10CFU/ml", "setting": "Enterococcus faecalis [20]", "result": -0.01}, {"measurement": "log10CFU/ml", "setting": "Staphylococcus aureus [21]", "result": 0.74}, {"measurement": "log10CFU/ml", "setting": "Enterococcus faecalis [22]", "result": 0.23}, {"measurement": "log10CFU/ml", "setting": "Staphylococcus aureus [23]", "result": -0.81}, {"measurement": "ABBC", "setting": "Enterococcus faecalis [24]", "result": 2.32, "unit": "log10CFU/ml.hr"}, {"measurement": "log10CFU/ml", "setting": "Staphylococcus aureus [25]", "result": 0.52}, {"measurement": "clearance", "setting": "[26]", "result": 248, "unit": "mL/min"}, {"measurement": "log10CFU/ml", "setting": "Enterococcus faecalis [27]", "result": -0.14}]}]}
